In ChEMBL document CHEMBL2146365, “Design and synthesis of EGFR dimerization inhibitors and evaluation of their potential in the treatment of psoriasis” (Bioorg Med Chem, 2012):
The source made the active and inactive calls. No cut-off for these calls is given here.

Tests used:
HaCaT [1] = assay: Induction of apoptosis in human HaCaT cells assessed as activation of caspase 3/7 after 12 hrs; format: functional, cell-based
How it was run: (§1)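 HaCaT cells were seeded at 10,000 cells/0.2 ml/well, attached overnight and exposed to compound (56–446 µM) for 12 h. Caspase-3/7 activity was measured with the Apo-ONE homogeneous kit, fluorescence 499/521 nm, in triplicate, with medium-only background wells. MTT viability was run in parallel. Results are means of two experiments, t-test against control.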

[2] = Cytotoxicity against HPV-16 transformed human CCD-1106 cells assessed as cell viability after 24 hrs by MTT assay; format: functional; details: CCD-1106, 24 h, read-out: LD50 (the source's name)
How it was run: (§2)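 Cells were plated at 10,000/well, attached overnight, and exposed 6 or 24 h to eight drug concentrations with six in-plate replicates (DMSO <1%). MTT (0.5 mg/ml in PBS) was added for 2 h at 37 °C, then dissolved in 90% isopropanol/10% DMSO, and A590 was read. Values were corrected against untreated controls. LD₅₀ is reported as mean ± S.E.M., n = 3.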

[3] = biological target: Epidermal growth factor receptor (Homo sapiens) (UniProt P00533); assay: Inhibition of EGFR-mediated ERK1 phosphorylation in HPV-16 transformed human CCD-1106 cells at 116.8 uM after 30 mins by densitometric analysis; format: cell-based
Epidermal growth factor receptor (Homo sapiens), sequence (P00533 whole entry): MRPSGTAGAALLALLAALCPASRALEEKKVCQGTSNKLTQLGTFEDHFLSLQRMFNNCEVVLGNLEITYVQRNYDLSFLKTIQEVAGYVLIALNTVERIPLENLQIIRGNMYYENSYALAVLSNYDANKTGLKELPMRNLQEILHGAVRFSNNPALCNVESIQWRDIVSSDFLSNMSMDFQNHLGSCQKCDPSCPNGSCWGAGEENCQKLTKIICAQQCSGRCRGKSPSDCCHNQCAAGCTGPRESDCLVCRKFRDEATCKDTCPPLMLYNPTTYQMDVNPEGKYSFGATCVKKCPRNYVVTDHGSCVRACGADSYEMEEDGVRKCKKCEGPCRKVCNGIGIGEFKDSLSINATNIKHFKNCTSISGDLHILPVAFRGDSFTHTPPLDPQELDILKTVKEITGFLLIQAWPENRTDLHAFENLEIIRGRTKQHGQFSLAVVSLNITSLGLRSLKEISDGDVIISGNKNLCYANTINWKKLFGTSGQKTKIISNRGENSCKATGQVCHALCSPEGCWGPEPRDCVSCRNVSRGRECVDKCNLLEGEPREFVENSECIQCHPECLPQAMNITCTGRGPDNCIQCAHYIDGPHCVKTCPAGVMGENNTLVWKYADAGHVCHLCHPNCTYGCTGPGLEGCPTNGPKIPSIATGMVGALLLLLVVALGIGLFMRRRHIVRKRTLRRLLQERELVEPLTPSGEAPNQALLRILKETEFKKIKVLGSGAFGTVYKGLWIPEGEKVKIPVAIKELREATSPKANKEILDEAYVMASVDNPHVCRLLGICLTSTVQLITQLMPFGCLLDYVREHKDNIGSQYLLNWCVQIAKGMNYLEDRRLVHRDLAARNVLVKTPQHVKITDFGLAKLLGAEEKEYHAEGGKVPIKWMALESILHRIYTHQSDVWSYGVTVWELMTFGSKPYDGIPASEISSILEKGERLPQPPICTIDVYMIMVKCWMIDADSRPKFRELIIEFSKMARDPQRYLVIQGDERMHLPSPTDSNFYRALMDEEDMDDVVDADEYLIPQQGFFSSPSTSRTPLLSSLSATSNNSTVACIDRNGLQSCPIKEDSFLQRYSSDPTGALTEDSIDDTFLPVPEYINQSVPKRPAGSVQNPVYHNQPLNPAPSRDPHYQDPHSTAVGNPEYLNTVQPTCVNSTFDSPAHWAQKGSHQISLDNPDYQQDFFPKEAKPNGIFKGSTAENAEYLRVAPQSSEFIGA
How it was run: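 CCD-1106 cells were treated with compound for 30 min at 37 °C, then stimulated with EGF. Lysates were separated by SDS-PAGE, blotted to nitrocellulose and blocked in 3% BSA/NaTT. Blots were probed with p-ERK (E-4) or p-p38 (D-8) antibodies, detected by ECL and quantified by densitometry.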

HaCaT [4] = assay: Induction of apoptosis in human HaCaT cells assessed as viable cells at 111.6 uM after 9 hrs by AnnexinV-FITC/propidium iodide based FACS flow cytometry; format: functional; details: read-out: Activity
How it was run: (§3)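 HaCaT cells at 10^6 cells/ml were attached overnight and exposed to vehicle, 111.6, 223.2 or 446 µM for 9 h. Cells were then trypsinized, washed in ice-cold PBS and stained with Annexin V-FITC/PI. FACScan analysis used FL1/FL2, 10,000 events per sample, scatter gating, and quadrants set with single-stain controls. Runs were in triplicate and results are means of two experiments.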

[5] = Cytotoxicity against HPV-16 transformed human CCD-1106 cells assessed as cell viability after 6 hrs by MTT assay; format: functional; details: CCD-1106, 6 h, read-out: LD50 (the source's name); how it was run: as §2
THP-1 = assay: Growth inhibition of human THP1 cells after 72 hrs by Cell Titer 96 aqueous one solution assay; format: functional
How it was run: (§4)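 Cells were grown in RPMI with 10% FBS, 2 mM L-glutamine and penicillin/streptomycin. They were seeded at 10,000 cells/well in round-bottom plates and exposed to compounds for 72 h (eight concentrations, six replicates). Cell Titer 96 AQueous One reagent was then added for 3 h at 37 °C and absorbance was read at 492 nm. Values are means, n = 6.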

HaCaT [6] = assay: Induction of apoptosis in human HaCaT cells assessed as late phase apoptotic/necrotic cells at 111.6 uM after 9 hrs by AnnexinV-FITC/propidium iodide based FACS flow cytometry; format: functional; how it was run: as §3
[7] = Growth inhibition of HPV-16 transformed human CCD-1106 cells after 72 hrs by neutral red uptake assay; format: functional; details: CCD-1106, 72 h
How it was run: (§5)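 Neutral red uptake assay over 72 h. Cells were seeded at 10,000 cells/well and attached overnight, then exposed to eight concentrations with six replicates (DMSO <1%). CCD-1106 were grown in keratinocyte SFM with supplements. HaCaT were grown in DMEM with 10% FBS and 2 mM L-glutamine. NHEK (pooled adult) were grown in keratinocyte growth medium with supplement. Values are means, n = 6, against the untreated control.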

[8] = Cytotoxicity against HPV-16 transformed human CCD-1106 cells assessed as LDH release after 6 hrs by CYTOX-96 assay; format: functional; details: CCD-1106, 6 h, read-out: LD50 (the source's name)
How it was run: (§6)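 LDH release was read with the CytoTox 96 kit following the kit protocol after 6 or 24 h drug exposure. Cells were seeded at 10,000/well and attached overnight. Eight concentrations were run with six in-plate replicates; DMSO was <1% in all wells, with medium-only blanks. LD₅₀ is reported as mean ± S.E.M., n = 6. CCD-1106 were grown in supplemented keratinocyte SFM; HaCaT in DMEM/10% FBS.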

HaCaT [9] = assay: Induction of apoptosis in human HaCaT cells assessed as viable cells at 446 uM after 12 hrs by MTT assay
HaCaT [10] = assay: Induction of apoptosis in human HaCaT cells assessed as viable cells at 223.2 uM after 9 hrs by AnnexinV-FITC/propidium iodide based FACS flow cytometry; format: functional; details: read-out: Activity; how it was run: as §3
[11] = Cytotoxicity against HPV-16 transformed human CCD-1106 cells assessed as LDH release after 24 hrs by CYTOX-96 assay; format: functional; details: CCD-1106, 24 h, read-out: LD50 (the source's name); how it was run: as §6
[12] = biological target: Epidermal growth factor receptor (Homo sapiens) (UniProt P00533); assay: Inhibition of phosphorylated EGFR dimerization in HPV-16 transformed human CCD-1106 cells at 126.7 uM after 30 mins by densitometric analysis; format: cell-based
How it was run: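 CCD-1106 cells were exposed to compounds for 30 min at 37 °C, then stimulated with EGF 50 ng/mL for 10 min. They were cross-linked with 2 mM BS3 for 30 min at room temperature and quenched with Tris (pH 7.5). Lysates were run on SDS-PAGE and immunoblotted for phospho-EGFR (Tyr1173) and total EGFR. The ~340 kDa dimer band was quantified by densitometry against the no-inhibitor control.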

U-937 = assay: Growth inhibition of human U937 cells after 72 hrs by Cell Titer 96 aqueous one solution assay; format: functional; how it was run: as §4
HaCaT [13] = assay: Growth inhibition of human HaCaT cells after 72 hrs by neutral red uptake assay; format: functional; how it was run: as §5
HaCaT [14] = assay: Cytotoxicity against human HaCaT cells assessed as cell viability after 24 hrs by MTT assay; format: functional; details: read-out: LD50 (the source's name); how it was run: as §2
HaCaT [15] = assay: Induction of apoptosis in human HaCaT cells assessed as viable cells at 446 uM after 9 hrs by AnnexinV-FITC/propidium iodide based FACS flow cytometry; format: functional; details: read-out: Activity; how it was run: as §3
HaCaT [16] = assay: Cytotoxicity against human HaCaT cells assessed as LDH release after 6 hrs by CYTOX-96 assay; format: functional; details: read-out: LD50 (the source's name); how it was run: as §6
HaCaT [17] = assay: Cytotoxicity against human HaCaT cells assessed as LDH release after 24 hrs by CYTOX-96 assay; format: functional; details: read-out: LD50 (the source's name); how it was run: as §6
HaCaT [18] = assay: Induction of necrosis in human HaCaT cells after 12 hrs by electron microscopy; format: functional, cell-based
HaCaT [19] = assay: Induction of apoptosis in human HaCaT cells assessed as early phase apoptotic cells at 111.6 uM after 9 hrs by AnnexinV-FITC/propidium iodide based FACS flow cytometry; format: functional; how it was run: as §3
[20] = Growth inhibition of human NHEK cells after 72 hrs by neutral red uptake assay; format: functional; how it was run: as §5
HaCaT [21] = assay: Induction of apoptosis in human HaCaT cells assessed as activation of caspase 3/7 at 56 to 446 uM after 12 hrs; format: functional, cell-based; how it was run: as §1
HaCaT [22] = assay: Induction of apoptosis in human HaCaT cells assessed as early phase apoptotic cells at 223.2 uM after 9 hrs by AnnexinV-FITC/propidium iodide based FACS flow cytometry; format: functional; how it was run: as §3

In the case of `CCOc1cc(/C=N\Nc2nc3c(c(=O)n(C)c(=O)n3C)n2Cc2ccccc2)ccc1O`, the Activity (HaCaT [1]) is reported as “Dose-dependent effect”, the CC50 [2] is reported as 112 µM and the inhibition [3] is reported as 39%. For the same compound, the viability at 111.6 µM (HaCaT [4]) was 82%, the CC50 [5] was 234 µM and the “growth inhibition (GI)” value (THP-1) was “Dose-dependent effect”. For the same compound, the GI50 (THP-1; THP-1, 72 h) was 36 µM, the Activity (HaCaT [6]) was 6% and the GI50 [7] was 9 µM. It also gave a CC50 [8] of over 446 µM, a viability at 446 µM (HaCaT [9]) of 62% and a viability at 223.2 µM (HaCaT [10]) of 73%. For the same compound, the CC50 [11] was over 446 µM, the inhibition [12] was 37% and the “growth inhibition (GI)” value (U-937) was “Dose-dependent effect”. It also gave a GI50 (U-937; U-937, 72 h) of 46 µM, a GI50 (HaCaT [13]) of 22 µM and a CC50 (HaCaT [14]) of 446 µM. For the same compound, the viability at 446 µM (HaCaT [15]) was 61%, the CC50 (HaCaT [16]) was 446 µM and the CC50 (HaCaT [17]) was 446 µM. For the same compound, the Activity (HaCaT [18]) was “inactive”, the Activity (HaCaT [19]) was 12% and the GI50 [20] was 54 µM. For the same compound, the Activity (HaCaT [21]) was “Active” and the Activity (HaCaT [22]) was 17%.
